Test results published in ChEMBL document CHEMBL1138155, “A lactosylated steroid contributes in vivo therapeutic benefits in experimental models of mouse lymphoma and human glioblastoma” (J Med Chem, 2006).
pIC50: −log10 of the molar value.

Tests used:
MCF7 = assay: Cytotoxicity against human MCF7 breast cancer cell line; assay type: functional, cell-based
How it was run: (§1)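 Colorimetric MTT assay on cultured human cancer cells after 3 days of continuous drug exposure. IC50 is the concentration that reduces overall cell-population growth by 50% relative to untreated cells.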

PC-3 [1] = assay: Antimigratory activity against human PC3 prostate cancer cell line at 100 nM after 22h; assay type: functional; settings: PC-3, 22 h
How it was run: (§2)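 Computer-assisted videomicroscopy tracking of living cultured cells, one image every 4 min over 24 h; migration scored as maximum relative distance from origin (MRDO) per cell, read at 12 or 22 h with compound at 100 nM or without (control). Control normalized to 0%. Triplicate analyses, 121–184 cells per condition; mean ± standard error.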

A549 [2] = assay: Cytotoxicity against human A549 NSCLC cell line; assay type: functional, cell-based; how it was run: as §1
U373 MG [3] = assay: Antimigratory activity against human U373 glioblastoma cell line at 100 nM after 12h; assay type: functional, U-373MG ATCC; how it was run: as §2
A549 [4] = assay: Antimigratory activity against human A549 NSCLC cell line at 100 nM after 22h; assay type: functional; settings: A549, 22 h; how it was run: as §2
Hs 683 = assay: Cytotoxicity against human Hs683 cancer cell line; assay type: functional, cell-based; how it was run: as §1
A549 [5] = assay: Antimigratory activity against human A549 NSCLC cell line at 100 nM after 12h; assay type: functional; settings: A549, 12 h; how it was run: as §2
Mus musculus = assay: Toxicity in mice at 160 mg/kg, ip 28 days post dose; assay type: organism-based; set-up: dose 160 mg/kg, route intraperitoneal; settings: in vivo, 672 h
How it was run: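 Healthy, non-tumor-grafted mice received a single acute ip dose of 160 mg/kg. Body weight and survival were recorded over at least 28 days after dosing to detect toxic effects.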

HCT-15 = assay: Cytotoxicity against human HCT15 colon cancer cell line; assay type: functional, cell-based; how it was run: as §1
PC-3 [6] = assay: Cytotoxicity against human PC3 prostate cancer cell line; assay type: functional, cell-based; how it was run: as §1
PC-3 [7] = assay: Antimigratory activity against human PC3 prostate cancer cell line at 100 nM after 12h; assay type: functional; settings: PC-3, 12 h; how it was run: as §2
U373 MG [8] = assay: Cytotoxicity against human U373 glioblastoma cell line; assay type: functional, cell-based, U-373MG ATCC; how it was run: as §1
U373 MG [9] = assay: Antimigratory activity against human U373 glioblastoma cell line at 100nM after 22h; assay type: functional, U-373MG ATCC; how it was run: as §2

Which results are given for `COc1ccc(OC)c([C@@H]2C[C@H]3[C@@H]4CC=C5C[C@@H](O[C@@H]6O[C@H](CO)[C@@H](O[C@@H]7O[C@H](CO)[C@@H](O)[C@H](O)[C@H]7O)[C@H](O)[C@H]6O)CC[C@]5(C)[C@H]4CC[C@]3(C)[C@H]2[C@H](C)O[C@@H]2O[C@H](CO)[C@@H](O[C@@H]3O[C@H](CO)[C@@H](O)[C@H](O)[C@H]3O)[C@H](O)[C@H]2O)c1`?
pIC50 (MCF7): < 5.00; inhibition at 0.1 µM (PC-3 [1]): -17%; pIC50 (A549 [2]): < 5.00; inhibition at 0.1 µM (U373 MG [3]): -8%; inhibition at 0.1 µM (A549 [4]): 3%; pIC50 (Hs 683): < 5.00; inhibition at 0.1 µM (A549 [5]): 4%; Activity (Mus musculus): Non-toxic; pIC50 (HCT-15): < 5.00; pIC50 (PC-3 [6]): < 5.00; inhibition at 0.1 µM (PC-3 [7]): 9%; pIC50 (U373 MG [8]): < 5.00; inhibition at 0.1 µM (U373 MG [9]): 4%
